PMC5013402 (BMJ Open Diabetes Research & Care, 2016)
Read-outs that look alike come from different tables or passages of the source. Marks after values point to notes of the source that are not given here.

What was measured:
[1] = cited from earlier work; for Terminal clearance half-life from the lung: delivered as Technosphere inhaled insulin
[2] = type: in vivo, human (patients with type 1 or type 2 diabetes); conditions: serum, mean (SD), n=19
In short: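 Patients arrived fasting, with the morning prandial dose withheld; basal insulin or oral agents were taken as usual. Each inhaled their current individualized dose (range 15–90 units), then drank a standardized 540 kcal/67.5 g carbohydrate liquid meal. Serum was sampled at −30, 0, 5, 10, 15, 20, 30, 45, 60, 90, 120, 180 and 240 min. The challenge was repeated ≥15 to ≤45 days after symptom resolution, each patient serving as own control. Descriptive statistics.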

[3] = after subcutaneous injection; cited from earlier work

Molecule	Terminal clearance half-life from the lung [1]	Duration of action [3]	Time to maximum concentration [3]	also measured
O=C(O)/C=C/C(=O)NCCCC[C@@H]1NC(=O)[C@H](CCCCNC(=O)/C=C/C(=O)O)NC1=O [FDKP, fumaryl diketopiperazine]	~1 h	–	–	Excretion ([1]; after inhalation of Technosphere inhaled insulin): excreted unchanged in the urine; FDKP tmax ([2]; during URTI): 15.8 (26.2)† min; FDKP t½ ([2]; during URTI): 163.2 (35.5)† min; FDKP tmax ([2]; post-URTI): 15.5 (14.8)† min; FDKP t½ ([2]; post-URTI): 174.8 (79.0)† min
insulin aspart	–	3 to 5 h	50 to 120 min	–
insulin: recombinant human insulin delivered as Technosphere inhaled insulin	~1 h	–	–	–
insulin lispro	–	3 to 5 h	50 to 120 min	–
regular human insulin: regular human insulin given by subcutaneous injection	–	5 to 8 h	80 to 120 min	–
